These results are taken from PubChem BioAssay.

Test [1] can be described thus: nonspecific flux increase, KCNQ1-free cells – parental CHO cells, counter-screen for KCNQ1 potentiator project (AID 493006).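 As to activation: fluorescence ratio of max minus min over baseline after K+ and Tl+ depolarization.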 The following applies: parental CHO-K1 cells, FluxOR thallium flux, at 10 µM; active compounds read high. In short, it runs like this:
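Material: parental CHO-K1 cells, FluxOR dye-loaded; Also added: Potassium/thallium depolarization pulse; Schedule: overnight 37 °C plating, 90 min dye, 20 min dark compound; Signal: kinetic FluxOR fluorescence, 10 s baseline, 110 s after stimulus.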

The target of test [2] is Potassium voltage-gated channel subfamily KQT member 1 (Homo sapiens) (UniProt P51787). As to the kind of experiment: enhancement of KCNQ1 channel thallium flux – FluxOR thallium flux, CHO cells, duplicates, confirmation (AID 493007;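 active = potentiation averaged over duplicate wells exceeding buffer-only control mean by more than 3 SD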;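 as to outcome: cells depolarized by a potassium plus thallium sulfate stimulus after compound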). The following applies: KCNQ1 cell line, FluxOR thallium flux fluorescence, at 10 µM; active compounds read high, % of reference activator effect, buffer zero. In short, it runs like this: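 System: KCNQ1-expressing CHO cell line; technique: kinetic thallium influx fluorescence with FluxOR dye, 10 s baseline, 110 s post-stimulus; timing: dye 90 min then compound 20 min, both at room temperature; controls: buffer-only wells as 0% and R-L3 activator as 100%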

In test [3] the target is Potassium voltage-gated channel subfamily KQT member 2 (Rattus norvegicus) (UniProt O88943). As to the kind of experiment: KCNQ2 thallium flux enhancement – KCNQ2-CHO-K1 cells, selectivity assay for KCNQ1 potentiator project (AID 493009;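 active = mean duplicate potentiation above the buffer control mean plus 5 SD of buffer wells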;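 also: assay conditions were tuned for KCNQ1 rather than KCNQ2 modulators; signal is max minus min fluorescence divided by baseline after thallium stimulus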). The note with it: FluxOR thallium flux fluorescence, at 10 µM; active compounds read high, scaled: buffer 0, activator control 100.
The target of test [4] is Potassium voltage-gated channel subfamily KQT member 1 (Homo sapiens) (UniProt P51787). As to the kind of experiment: KCNQ1 activators by electrophysiology – IonWorks patch clamp, KCNQ1-CHO cells, orthogonal assay for KCNQ1 potentiator project, confirmation (AID 493184;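 active = current rise at least 3 SD above the untreated control mean in each of two repeat wells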). The following applies: automated patch clamp current, at 10 µM; active compounds read high. In short, it runs like this: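 Test system: KCNQ1-expressing CHO cells. Medium: pH 7.4 external bath. Probe or stimulus: voltage step from -90 mV holding to +40 mV, 2,000 ms. Compound: 10 µM final, single point. Detection: automated perforated-patch electrophysiology. Read-out: percent current increase versus pre-compound level. Repeats: two replicates.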

Calls of active or inactive are those of the source.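 The calls were made as follows, unless noted: active = duplicate-averaged activation above buffer control mean plus 5 SD of those controls; inactive = the rest.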

Sequence of Potassium voltage-gated channel subfamily KQT member 1 (Homo sapiens) (P51787 whole entry, looked up): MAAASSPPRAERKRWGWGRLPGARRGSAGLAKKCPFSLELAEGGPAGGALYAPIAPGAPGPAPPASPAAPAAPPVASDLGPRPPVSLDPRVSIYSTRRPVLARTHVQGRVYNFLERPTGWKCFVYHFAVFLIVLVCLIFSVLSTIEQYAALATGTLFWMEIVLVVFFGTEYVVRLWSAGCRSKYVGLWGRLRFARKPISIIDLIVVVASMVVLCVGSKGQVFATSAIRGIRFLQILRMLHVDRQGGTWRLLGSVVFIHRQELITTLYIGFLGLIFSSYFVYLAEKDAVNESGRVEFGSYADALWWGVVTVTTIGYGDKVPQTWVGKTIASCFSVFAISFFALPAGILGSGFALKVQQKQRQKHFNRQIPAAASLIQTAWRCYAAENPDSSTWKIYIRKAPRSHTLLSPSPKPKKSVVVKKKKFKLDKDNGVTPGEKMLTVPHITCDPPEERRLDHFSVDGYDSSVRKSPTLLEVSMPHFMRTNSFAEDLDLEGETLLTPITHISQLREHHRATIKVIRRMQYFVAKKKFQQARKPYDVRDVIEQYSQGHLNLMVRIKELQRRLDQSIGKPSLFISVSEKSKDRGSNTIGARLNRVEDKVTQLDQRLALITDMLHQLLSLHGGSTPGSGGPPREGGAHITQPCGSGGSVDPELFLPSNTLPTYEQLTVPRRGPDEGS
Sequence of Potassium voltage-gated channel subfamily KQT member 2 (Rattus norvegicus) (O88943 whole entry, looked up): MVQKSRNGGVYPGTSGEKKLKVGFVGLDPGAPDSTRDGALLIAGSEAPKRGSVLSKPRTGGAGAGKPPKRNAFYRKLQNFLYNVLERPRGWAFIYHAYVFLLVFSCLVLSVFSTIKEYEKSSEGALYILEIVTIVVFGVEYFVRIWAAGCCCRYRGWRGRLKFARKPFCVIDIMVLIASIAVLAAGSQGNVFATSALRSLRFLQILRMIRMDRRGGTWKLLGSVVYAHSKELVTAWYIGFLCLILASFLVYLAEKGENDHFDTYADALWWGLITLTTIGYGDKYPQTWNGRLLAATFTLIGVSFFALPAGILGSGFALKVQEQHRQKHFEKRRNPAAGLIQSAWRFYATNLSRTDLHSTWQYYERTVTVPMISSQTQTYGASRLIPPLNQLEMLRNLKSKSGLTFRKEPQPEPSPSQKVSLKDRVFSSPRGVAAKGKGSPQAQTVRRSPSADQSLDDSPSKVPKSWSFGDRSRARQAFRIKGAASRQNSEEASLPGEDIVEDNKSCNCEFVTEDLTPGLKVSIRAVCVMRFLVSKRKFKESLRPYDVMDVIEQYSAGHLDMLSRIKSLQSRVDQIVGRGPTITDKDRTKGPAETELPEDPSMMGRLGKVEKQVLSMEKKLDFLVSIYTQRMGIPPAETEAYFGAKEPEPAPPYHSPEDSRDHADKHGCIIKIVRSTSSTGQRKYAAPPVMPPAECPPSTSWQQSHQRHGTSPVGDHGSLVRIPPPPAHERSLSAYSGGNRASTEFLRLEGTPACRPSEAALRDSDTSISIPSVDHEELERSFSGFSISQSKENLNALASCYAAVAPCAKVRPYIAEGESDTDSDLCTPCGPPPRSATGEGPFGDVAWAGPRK

Regarding `O=C(NCCN1CCOCC1)[C@H](Cc1ccccc1)N1C(=O)c2ccccc2C1=O`, the result in test [1] and in test [4] was inactive. The potentiation in test [2] was 26% (active); in test [3], 155% (active).

With `Cc1ccc2cc3cc(C(=O)NC4CC4)oc3nc2c1`, the outcome in test [1], in test [2], in test [3] and in test [4] was inactive.

`Cc1ccc(Cl)cc1N1CCN(C(=O)c2ccc(CN3CCOCC3)cc2)CC1`: the result in test [1], in test [2], in test [3] and in test [4] was inactive.

Regarding `Cc1ccc(-c2c(=O)n(O)c3ccccc3[n+]2[O-])cc1`, in test [1], the activation is 202% (active). Besides, the potentiation in test [2] is 25% (active); in test [3], 184% (active). The result in test [4] was inactive.

With `COCCn1c(=S)[nH]c2sc3c(c2c1=O)CCCC3`, the activation in test [1] was 325% (active). Besides, the results for the potentiation in test [2] and in test [3] were 106% (active) and 312% (active), respectively. Further, in test [4], the outcome was inactive.

Take `C/C(=N\NC(=O)C(C)Sc1ccccc1)c1ccc([N+](=O)[O-])cc1` (stereo not given): the outcome in test [1], in test [2], in test [3] and in test [4] was inactive.

For `CC(=O)c1ccc(OCc2cc(C(=O)N3CC[C@@H]4CCCC[C@H]4C3)no2)cc1`, in test [1], the activation is 144% (active). Moreover, the results for the potentiation in test [2] and in test [3] were 49% (active) and 160% (active), respectively. In addition, the result in test [4] was inactive.

With `COc1cccc2sc(Nc3nnc(-c4ccc(F)cc4)o3)nc12`, the activation in test [1] was 394% (active). Also, the potentiation is 202% (active) in test [2] and 521% (active) in test [3]. In test [4], the result was inactive.

Consider `Cc1ccc(-c2csc3nc[nH]c(=S)c23)cc1C`, for which the activation in test [1] is 223% (active). For the same compound, the potentiation in test [2] is 56.5% (active); in test [3], 222% (active). Besides, the outcome in test [4] was inactive.

With `CCc1cc2c(=O)n(CCC(C)C)c(=S)[nH]c2s1`, in test [1], the activation was 516% (active). For the same compound, the potentiation in test [2] was 228% (active); in test [3] it was 499% (active). Moreover, the result in test [4] was inactive.

As to `COc1cccc(C(=O)NNC(=O)C(=O)Nc2cccc3ccccc23)c1`, the activation in test [1] was 218% (active). Further, the results for the potentiation in test [2] and in test [3] were 51.5% (active) and 228% (active), respectively. For the same compound, the result in test [4] was inactive.

Regarding `Cc1ccc(C(=O)N/C(=C\c2ccc(-c3ccccc3[N+](=O)[O-])o2)C(=O)NCCCN2CCOCC2)cc1`, the result in test [1], in test [2], in test [3] and in test [4] was inactive.

With `Cc1cc(NS(=O)(=O)c2ccc(NC(=O)C(C)Oc3ccccc3Cl)cc2)no1` (stereo not given), the result in test [1], in test [2], in test [3] and in test [4] was inactive.

Regarding `O=C(CN1C2=NCCCN2c2ccccc21)c1ccc2c(c1)OCO2`, the outcome in test [1], in test [2], in test [3] and in test [4] was inactive.

Regarding `C=CCN(c1ccccc1)S(=O)(=O)c1cccc(C(=O)Nc2cccc(C)n2)c1`, the activation in test [1] is 290% (active). For the same compound, the potentiation in test [2] was 224% (active); in test [3], 358% (active). The outcome in test [4] was inactive.

Take `CC(=O)OC1OCCOC1NC(=S)Nc1ccc(C)cc1` (stereo not given): the result in test [1], in test [2], in test [3] and in test [4] was inactive.

With `O=c1c2cccnc2[nH]c(=S)n1CCC1=CCCCC1`, the activation in test [1] was 258% (active). The figures for the potentiation in test [2] and in test [3] were 64% (active) and 229% (active), respectively. In addition, in test [4], the result was inactive.

For `S=c1nc2ccccc2c2nc(-c3ccccc3)[nH]n12`, the result in test [1], in test [2], in test [3] and in test [4] was inactive.

Regarding `O=c1c2ccccc2[nH]c(=S)n1CCc1ccccc1`, in test [1], the activation was 159% (active). The result in test [2], in test [3] and in test [4] was inactive.

As for `COCCCn1c(=S)[nH]c2c(sc3ccccc32)c1=O`, the activation in test [1] is 176% (active). The potentiation in test [2] is 69.5% (active); in test [3], 160% (active). Further, the outcome in test [4] was inactive.

In the case of `C=CCn1c(SCN2C(=O)c3ccccc3C2=O)nc2ccc(Cl)cc2c1=O`, the activation in test [1] was 152% (active). In addition, the outcome in test [2], in test [3] and in test [4] was inactive.

Regarding `C=C1CCN(c2ccc(C(=O)NCc3ccc(C)cc3)cc2[N+](=O)[O-])CC1`, the activation in test [1] is 164% (active). Besides, in test [2], the potentiation was 19.5% (active). Further, the result in test [3] and in test [4] was inactive.

In the case of `CSC(=S)N/N=C(\C)c1ccc(Br)cc1`, in test [1], the activation is 309% (active). Also, the potentiation in test [2] was 132% (active); in test [3], 258% (active). In addition, in test [4], the outcome was inactive.

`Cc1ccc(SCC2(O)CCN(S(=O)(=O)c3ccc(Cl)cc3)CC2)cc1`: the result in test [1], in test [2], in test [3] and in test [4] was inactive.

Turning to `CC(C)(C)c1ccc2c(c1)OC(C(=O)N/N=C\c1ccccn1)CO2` (stereo not given), the outcome in test [1], in test [2], in test [3] and in test [4] was inactive.

Consider `Cc1ccc(C)c2sc(NC(=O)c3nc4ccccc4s3)nc12`, for which the outcome in test [1], in test [3] and in test [4] was inactive. The potentiation in test [2] is 18% (active).

Consider `O=C(NC(=S)N(CCCCO)C1CCCCC1)c1sc2ccccc2c1Cl`, for which the activation in test [1] was 368% (active). Moreover, the potentiation in test [2] was 192% (active); in test [3], 392% (active). Besides, the result in test [4] was inactive.

As for `O=C(COC(=O)C1C2CC3OC(=O)C1C3C2)Nc1ccc(Cl)cc1` (stereo not given), the outcome in test [1], in test [2], in test [3] and in test [4] was inactive.

Consider `COc1ccccc1-c1cc(C(=O)Nc2cccnc2)no1`, for which the activation in test [1] was 314% (active). In addition, the potentiation in test [2] is 112% (active); in test [3], 398% (active). In addition, the result in test [4] was inactive.

Regarding `Cc1sc2ncnc(SCC(=O)c3ccc(O)cc3O)c2c1C`, in test [1], the activation was 150% (active). Also, the potentiation in test [2] is 20.5% (active); in test [3] it was 176% (active). Besides, in test [4], the outcome was inactive.
